Our source for the CC50 and EC50 values is ChEMBL document CHEMBL2034874, “5-acetyl-2-arylbenzimidazoles as antiviral agents. Part 4” (Eur J Med Chem, 2012).

Data set [1] can be described thus: Cytotoxicity against african green monkey Vero 76 cells after 48 to 96 hrs by MTT assay. The class given is cell-based. Conditions: chlorocebus sabaeus. In general terms: Tetrazolium assays rely on reduction of a dye to a coloured formazan, in cell work by metabolically active cells.
Data set [2] concerns Mammalian orthoreovirus 1. Nature of the data set: Antiviral activity against Reovirus 1 3651 ATCC VR-214 infected in BHK21 cells assessed as inhibition of virus-induced cytopathogenicity after 3 to 4 days by MTT assay. It is filed as functional, organism-based. Conditions: Mammalian orthoreovirus 1, 3651 ATCC VR-214, BHK-21. A digest of the protocol:
(§1)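 BHK (5×10^4/well) or MDBK (3×10^4/well) cells grown to confluent monolayers overnight, infected at m.o.i. 0.01 in maintenance MEM-Earl with 0.5% inactivated FBS. Serially diluted compounds added after 1 h. Viability read by MTT after 3–4 days at 37 °C. Values are expressed as % of untreated controls, and EC50 is derived by linear regression. Duplicate samples.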

Data set [3] concerns Human alphaherpesvirus 1. Nature of the data set: Antiviral activity against Herpes simplex virus type 1 KOS ATCC VR-1493 infected in african green monkey Vero-76 cells assessed as reduction in viral plaque after 3 days by crystal violet staining. It is filed as functional, organism-based. As to conditions: Human alphaherpesvirus 1, KOS ATCC VR1493, Vero 76, 72 h. The essentials: (§2)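 Vero-76 monolayers (2×10^5 cells/well) infected for 2 h at 50–100 PFU/well. Unadsorbed virus removed. D-MEM with 1% inactivated FBS, 0.75% methylcellulose and serial compound dilutions added. Incubation at 37 °C for 3 days (CVB-5, HSV-1) or 5 days (RSV). Fixed and stained with 50% ethanol/0.8% crystal violet, then plaques counted. EC50 by linear regression versus untreated controls.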

Data set [4] in a line: Cytotoxicity against human MT4 cells after 96 hrs by MTT assay. The class given is cell-based. A digest of the protocol:
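Exponentially growing MT-4 cells seeded at 1×10^5 cells/mL in RPMI-1640 with 10% FBS and incubated with serial compound dilutions at 37 °C and 5% CO2. Viability measured by MTT after 96 h. CC50 by linear regression against untreated controls.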

The nature of data set [5]: Cytotoxicity against BHK21 cells by MTT assay. The class given is cell-based, Mesocricetus auratus. As to conditions: hamster, BHK-21 cells. A digest of the protocol: (§3)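 Mock-infected MDBK (6×10^5 cells/mL, MEM-E with 10% horse serum) or BHK (1×10^6 cells/mL, MEM-E with 10% FBS) cells incubated with serial compound dilutions at 37 °C and 5% CO2. Viability measured by MTT after 48–96 h. CC50 by linear regression against untreated controls.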

Data set [6] is described as follows: Cytotoxicity against MDBK cells after 48 to 96 hrs by MTT assay. As to conditions: cattle. It is filed as cell-based, Bos taurus. A digest of the protocol:
as §3

Data set [7] relates to Coxsackievirus B5. Nature of the data set: Antiviral activity against Coxsackie virus type B5 Ohio-1 ATCC VR-29 infected in african green monkey Vero-76 cells assessed as reduction in viral plaque after 3 days by crystal violet staining. It is filed as functional, organism-based. As to conditions: Enterovirus B, Ohio-1 ATCC VR-29, Vero 76, 72 h. A digest of the protocol: as §2

Data set [8] concerns Hepatitis C virus. Description: Antiviral activity against Hepatitis C virus genotype 1b infected in human GS4.1 cells assessed as inhibition of viral replication after 72 hrs by ELISA. The class given is functional, organism-based, Hepacivirus hominis. The essentials: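 Huh-7 cells carrying the genotype 1b replicon (GS4.1) seeded at 7.5×10^3/well with two-fold serial dilutions, top 75 µM, for 72 h at 37 °C. Cells fixed in acetone–methanol. NS4A quantified by ELISA with anti-NS4A antibody A-236, peroxidase conjugate and o-phenylenediamine, read at 492 nm. EC50 from four-parameter sigmoidal fit. Replicon-free Huh-7 served as negative control.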
A general note: In an ELISA, binding on a coated surface is turned into a signal by an enzyme label.

For data set [9], the system named is Yellow fever virus. Description: Antiviral activity against Yellow fever virus 17D infected in BHK21 cells assessed as inhibition of virus-induced cytopathogenicity after 3 to 4 days by MTT assay. It is filed as functional, cell-based. As to conditions: BHK-21. In general terms: Damage to the host cells serves as the signal in cytopathic effect assays.
Data set [10] can be described thus: Cytotoxicity against human GS4.1 cells assessed as decrease in cell viability by Cell Titer glo assay. The class given is cell-based.
A short description of data set [11]: Antiviral activity against Human respiratory syncytial virus A2 ATCC VR-1540 infected in african green monkey Vero-76 cells assessed as reduction in viral plaque after 5 days by crystal violet staining. It is filed as functional, cell-based. As to conditions: ATCC VR-1540, Vero 76, 120 h. A digest of the protocol:
as §2

Data set [12] concerns Vesicular stomatitis Indiana virus. Description: Antiviral activity against Vesicular stomatitis virus indiana ATCC VR-1540 infected in african green monkey Vero-76 cells assessed as reduction in viral plaque after 2 days by crystal violet staining. The class given is functional, organism-based. As to conditions: ATCC VR-1540, Vero 76, 48 h.
Data set [13] is described as follows: Antiviral activity against BVDV1 NADL ATCC VR-534 infected in MDBK cells assessed as inhibition of virus-induced cytopathogenicity after 3 to 4 days by MTT assay. The class given is functional, cell-based, Bovine viral diarrhea virus 1-NADL. As to conditions: Bovine viral diarrhea virus isolates and strains, ATCC VR-534, MDBK. The essentials:
as §1

Data set [14] has as its system Poliovirus 1. Description: Antiviral activity against Polio virus type 1 strain sabin ATCC VR-1562 infected in african green monkey Vero-76 cells assessed as reduction in viral plaque after 2 days by crystal violet staining. Conditions: Enterovirus C, ATCC VR-1562, Vero 76, 48 h. The class given is functional, cell-based, Human poliovirus 1 strain Sabin.
The test system of data set [15] is Human immunodeficiency virus 1. Nature of the data set: Antiviral activity against HIV1 3B infected in human MT4 cells assessed as inhibition of virus-induced cytopathogenicity after 4 days by MTT assay. As to conditions: Human immunodeficiency virus 1, 3B, MT4, 96 h. It is filed as functional, organism-based. The essentials: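 MT-4 cells (1×10^4/well) in RPMI with serial compound dilutions, infected with HIV-1 IIIB at 100 CCID50 (m.o.i. 0.01). Viability measured by MTT after 4 days at 37 °C. EC50 for 50% protection from cytopathogenicity obtained by linear regression against untreated controls.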

What is called CC50 is the concentration that lowers cell viability or growth by half. The EC50 is the concentration at which the effect is half-maximal. For the compound `COc1ccc(-c2nc3cc(/C(C)=N/NC(N)=S)ccc3[nH]2)c(OC)c1`, the CC50 in data set [1] is greater than 100 µM; in data set [5], 28 µM; in data set [6], greater than 100 µM; in data set [10], 11.3 µM. Also, the concentration giving a half-maximal response (EC50) is greater than 28 µM in data set [2]; greater than 100 µM in [3]; greater than 100 µM in [7]; 1.11 µM in data set [8]; greater than 28 µM in data set [9]; greater than 100 µM in [11]. For the same compound, the concentration for a half-maximal effect (EC50) in [12] was greater than 100 µM; in data set [13], 0.8 µM; in [14] it was greater than 100 µM; in [15], greater than 72 µM. For the same compound, in [4], the CC50 at 96 h amounted to 72 µM.
